What was measured:
[1] = Half life in rat; assay type: ADME, organism-based; details: in vivo
[2] = Bioavailability in rat; assay type: ADME, organism-based; details: in vivo
[3] = Stability assessed as liver microsomal turnover in rat at 1 uM; assay type: ADME, Microsome; details: liver microsomes, read-out: Stability
In short: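 Compound at 1 μM was incubated with rat liver microsomal protein (5 mg/mL) plus NADPH at 37 °C for 20 min. Percentage of parent remaining was quantified by LC–MS.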

Gamma-secretase = assay: Inhibition of gamma secretase; assay type: protein-complex assay, Homo sapiens
[4] = Brain to plasma ratio for reduction of DEA-extractable brain beta amyloid in orally dosed APP-YAC mouse after 4 hrs; assay type: ADME, organism-based; details: po
Mus musculus [5] = assay: Brain concentration for reduction of DEA-extractable brain beta amyloid in orally dosed APP-YAC mouse after 4 hrs relative to control; assay type: ADME, organism-based
In short: (§1)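 APP-YAC transgenic mice were dosed orally with a dose-response titration, with vehicle and a positive-control γ-secretase inhibitor as references. At 4 h post-dose, DEA-extractable brain Aβ was measured alongside plasma and brain drug levels. EC50 is the plasma or brain concentration giving a 50% cut in brain Aβ. ED50 is the oral dose reaching those levels.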

Mus musculus [6] = assay: Plasma concentration for reduction of DEA-extractable brain beta amyloid in orally dosed APP-YAC mouse after 4 hrs relative to control; assay type: ADME, organism-based; in short: as §1
Mus musculus [7] = assay: Reduction of DEA-extractable brain beta amyloid in orally dosed APP-YAC mouse after 4 hrs; assay type: ADME, organism-based; details: po; in short: as §1

Structure (SMILES) | metabolised at 1 µM [3] [%] | IC50 (Gamma-secretase) [nM] | further results
CS(=O)(=O)NCC1CCCC(c2cc(F)ccc2F)(S(=O)(=O)c2ccc(Cl)cc2)C1 (stereo not drawn) |  |  | half-life [1]: 66 min; bioavailability [2]: 31%
CCN1C[C@@H]2C[C@](c3cc(F)ccc3F)(S(=O)(=O)c3ccc(Cl)cc3)CC[C@@H]2NS1(=O)=O (racemic) | 46 | 0.4 | 
CC(C)N1C[C@@H]2C[C@](c3cc(F)ccc3F)(S(=O)(=O)c3ccc(Cl)cc3)CC[C@@H]2NS1(=O)=O (racemic) |  | 0.41 | 
CC(C)(C)N1C[C@@H]2C[C@](c3cc(F)ccc3F)(S(=O)(=O)c3ccc(Cl)cc3)CC[C@@H]2NS1(=O)=O (racemic) | 15 | 1.39 | 
O=S1(=O)NC[C@@H]2C[C@](c3cc(F)ccc3F)(S(=O)(=O)c3ccc(Cl)cc3)CC[C@@H]2N1C1CC1 (racemic) |  | 0.04 | Kp at 4 h [4]: 0.16; EC50 (Mus musculus [5]): 20 nM; EC50 (Mus musculus [6]): 104 nM; ED50 (Mus musculus [7]): 11.4 mg/kg
O=S1(=O)NC[C@@H]2C[C@](c3cc(F)ccc3F)(S(=O)(=O)c3ccc(Cl)cc3)CC[C@@H]2N1 (racemic) | 9 | 6.18 | 
O=S1(=O)N[C@H]2CC[C@@](c3cc(F)ccc3F)(S(=O)(=O)c3ccc(Cl)cc3)C[C@H]2CN1C1CC1 (racemic) | 14 | 0.19 | 
CCCN1C[C@@H]2C[C@](c3cc(F)ccc3F)(S(=O)(=O)c3ccc(Cl)cc3)CC[C@@H]2NS1(=O)=O (racemic) | 63 | 1.17 | 
O=S1(=O)N[C@H]2CC[C@@](c3cc(F)ccc3F)(S(=O)(=O)c3ccc(Cl)cc3)C[C@H]2CN1C1CCC1 (racemic) | 68 | 0.26 | 
CN1C[C@@H]2C[C@](c3cc(F)ccc3F)(S(=O)(=O)c3ccc(Cl)cc3)CC[C@@H]2NS1(=O)=O (racemic) | 17 | 0.9 | 
CCC1C[C@@H]2C[C@](c3cc(F)ccc3F)(S(=O)(=O)c3ccc(Cl)cc3)CC[C@@H]2CS1(=O)=O (single isomer, unassigned) | 15 | 0.76 | Kp at 4 h [4]: 0.41; EC50 (Mus musculus [5]): 327 nM; EC50 (Mus musculus [6]): 761 nM; ED50 (Mus musculus [7]): 3.9 mg/kg
CCC1C[C@@H]2C[C@](c3cc(F)ccc3F)(S(=O)(=O)c3ccc(Cl)cc3)CC[C@@H]2NS1(=O)=O (single isomer, unassigned) | 7 | 0.06 | Kp at 4 h [4]: 0.18; EC50 (Mus musculus [5]): 88 nM; EC50 (Mus musculus [6]): 380 nM; ED50 (Mus musculus [7]): 2.8 mg/kg
CC1C[C@@H]2C[C@](c3cc(F)ccc3F)(S(=O)(=O)c3ccc(Cl)cc3)CC[C@@H]2NS1(=O)=O (single isomer, unassigned) | 20 | 0.08 | 
CCCC1C[C@@H]2C[C@](c3cc(F)ccc3F)(S(=O)(=O)c3ccc(Cl)cc3)CC[C@@H]2NS1(=O)=O (single isomer, unassigned) | 32 | 0.24 | 

Reference: ChEMBL document CHEMBL1147804, “3,4-Fused cyclohexyl sulfones as gamma-secretase inhibitors” (Bioorg Med Chem Lett, 2006)
